From ChEMBL document CHEMBL1122522, “Conformationally restricted retinoids” (1984) come the findings set out here.

Usually inhibition stands for the drop in the measured response relative to a control, in per cent.

Some results are limits rather than exact numbers.

Test [1] deals with T1, Ornithine decarboxylase (Mus musculus) (UniProt P00860).
T1 sequence (whole entry): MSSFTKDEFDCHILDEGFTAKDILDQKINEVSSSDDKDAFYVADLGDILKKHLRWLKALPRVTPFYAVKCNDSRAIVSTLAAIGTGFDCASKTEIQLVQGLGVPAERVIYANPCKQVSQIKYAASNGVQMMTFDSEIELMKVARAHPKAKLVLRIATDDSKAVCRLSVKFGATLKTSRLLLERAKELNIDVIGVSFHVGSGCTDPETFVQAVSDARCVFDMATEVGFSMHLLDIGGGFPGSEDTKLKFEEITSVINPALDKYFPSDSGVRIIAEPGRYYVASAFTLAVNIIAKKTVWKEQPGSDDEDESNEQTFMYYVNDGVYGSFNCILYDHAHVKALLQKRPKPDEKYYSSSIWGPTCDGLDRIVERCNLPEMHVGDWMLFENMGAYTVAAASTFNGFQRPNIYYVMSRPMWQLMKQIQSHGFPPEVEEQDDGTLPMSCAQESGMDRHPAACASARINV
The experiment in a line: Inhibition of the induction of ornithine decarboxylase in mouse epidermis by the tumor promoter 12-O-tetradecanoylphorbol-13-acetate (ODC) at dose 1.7 nmol * Inhibition not significant.

The subject of test [2] is Cricetinae gen. sp. The experiment in a line: Activity of compound the was expressed as ratio of active hamster tracheal organ cultures(TOC) to the total cultures at 10e-9 M concentration; 3/7. Type of test: functional, Cricetulus griseus, Trachea. In short, it runs like this:
(§1)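 Tracheal organ cultures came from vitamin A-deficient hamsters. Each culture was scored for reversal of keratinization and reported as active cultures out of total cultures at each retinoid concentration tested (10⁻⁸ to 10⁻¹² M). The protocol followed earlier published methods.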

In test [3] the test system is Cricetinae gen. sp. The experiment in a line: Molarity required to effect reversal of keratinization in 50% of cultures. It is filed as functional, Cricetulus griseus.
Test [4] addresses T1, Ornithine decarboxylase (Mus musculus). The experiment in a line: Inhibition of the induction of ornithine decarboxylase in mouse epidermis by the tumor promoter 12-O-tetradecanoylphorbol-13-acetate (ODC) at dose 17 nmol * p<0.01.
Test [5] concerns Cricetinae gen. sp. Put plainly: Activity of compound the was expressed as ratio of active hamster tracheal organ cultures(TOC) to the total cultures at 10e-8 M concentration; 4/7. It is filed as functional, Cricetulus griseus, Trachea. In short, it runs like this: as §1
Test [6] deals with Cricetinae gen. sp. The experiment in a line: Activity of compound the was expressed as ratio of active hamster tracheal organ cultures(TOC) to the total cultures at 10e-10 M concentration; 1/6. It is filed as functional, Cricetulus griseus, Trachea. In short, it runs like this: as §1
Test [7] deals with Cricetinae gen. sp. The experiment in a line: Activity of compound the was expressed as ratio of active hamster tracheal organ cultures(TOC) to the total cultures at 10e-8 M concentration; 1/5. It is filed as functional, Cricetulus griseus, Trachea. In short, it runs like this:
as §1

Test [8] relates to Cricetinae gen. sp. Put plainly: Activity of compound the was expressed as ratio of active hamster tracheal organ cultures(TOC) to the total cultures at 10e-9 M concentration; 1/5. It is filed as functional, Cricetulus griseus, Trachea. In short, it runs like this:
as §1

Test [9] is filed under the species Mus musculus. Put plainly: Percent decrease in average number of papillomas at dose 17 nmol. It is filed as functional. In short, it runs like this:
(§2)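 Female Charles River CD-1 mice, 8 weeks old, in random groups of 25–30, were shaved 2 days before initiation with 200 nmol DMBA in acetone on the back. From 2 weeks on, 8.5 nmol TPA was applied twice weekly for 20 weeks. Retinoid in 0.2 mL acetone, or acetone alone for controls, was given 1 h before each TPA dose. Papillomas were counted weekly, and mean papillomas per mouse were compared with controls at 20 weeks.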

A short description of test [10]: Mortality range in days at dose 300 umol/kg day; 12-15. Type of test: functional, Mus musculus. In short, it runs like this:
(§3)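 Adult female Swiss mice (20–25 g) had chow and water ad libitum. The retinoid was homogenized as a suspension in aqueous 8% Cremophor EL plus 10% propylene glycol. It was given ip as 10 weekday injections over 14 days. Controls received vehicle alone. Survivors were weighed on days 1, 5, 10 and 15, and dates of death were recorded. Survival was scored at days 8 and 15.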

Test [11] concerns the target T1, Ornithine decarboxylase (Mus musculus). Put plainly: Inhibition of the induction of ornithine decarboxylase in mouse epidermis by the tumor promoter 12-O-tetradecanoylphorbol-13-acetate (ODC) at dose 1.7 nmol.
Test [12] concerns Cricetinae gen. sp. The experiment in a line: Activity of compound the was expressed as ratio of active hamster tracheal organ cultures(TOC) to the total cultures at 10e-8 M concentration; 7/7. Conditions: at 0.01 µM. Type of test: functional, Cricetulus griseus, Trachea.
Test [13] is filed under the species Mus musculus. The experiment in a line: Tested for relative activity in a 20-week anti-papilloma experiment in female CD-1 mice at dose 17 nmol. Type of test: functional. In short, it runs like this:
as §2

Test [14] concerns Cricetinae gen. sp. The experiment in a line: Activity of compound the was expressed as ratio of active hamster tracheal organ cultures(TOC) to the total cultures at 10e-9 M concentration; 7/7. It is filed as functional, Cricetulus griseus, Trachea. In short, it runs like this:
as §1

A short description of test [15]: Mortality range in days at dose 600 umol/kg day; 7-10. It is filed as functional, Mus musculus. In short, it runs like this: as §3
A short description of test [16]: Percent survivors at dose 200 umol/kg day. Type of test: functional, Mus musculus. In short, it runs like this: as §3
Test [17] has as its target T1, Ornithine decarboxylase (Mus musculus). Put plainly: Inhibition of the induction of ornithine decarboxylase in mouse epidermis by the tumor promoter 12-O-tetradecanoylphorbol-13-acetate (ODC) at dose 17 nmol.
Test [18] is described as follows: Percent survivors at dose 300 umol/kg day. It is filed as functional, Mus musculus. In short, it runs like this:
as §3

Test [19] has as its system Cricetinae gen. sp. Put plainly: Activity of compound the was expressed as ratio of active hamster tracheal organ cultures(TOC) to the total cultures at 10e-10 M concentration; 4/13. It is filed as functional, Cricetulus griseus, Trachea. In short, it runs like this:
as §1

Test [20] in a line: Mortality range in days at dose 200 umol/kg day. It is filed as functional, Mus musculus. In short, it runs like this:
as §3

Test [21] in a line: Percent survivors at dose 600 umol/kg day. It is filed as functional, Mus musculus. In short, it runs like this: as §3
Test [22] in a line: Percent survivors at dose 30 umol/kg day. It is filed as functional, Mus musculus. In short, it runs like this:
as §3

Test [23] in a line: Percent survivors at dose 100 umol/kg day. It is filed as functional, Mus musculus. In short, it runs like this: as §3
The species entered for test [24] is Mus musculus. Put plainly: Tested for relative activity in a 20-week anti-papilloma experiment in female CD-1 mice at dose 170 nmol. It is filed as functional. In short, it runs like this:
as §2

The species entered for test [25] is Mus musculus. The experiment in a line: Percent decrease in average number of papillomas at dose 170 nmol. Type of test: functional. In short, it runs like this: as §2
Test [26] concerns Cricetinae gen. sp. The experiment in a line: Activity of compound the was expressed as ratio of active hamster tracheal organ cultures(TOC) to the total cultures at 10e-10 M concentration; 1/7. Type of test: functional, Cricetulus griseus, Trachea. In short, it runs like this:
as §1

For test [27], the target named is T1, Ornithine decarboxylase (Mus musculus). Put plainly: Inhibition of the induction of ornithine decarboxylase in mouse epidermis by the tumor promoter 12-O-tetradecanoylphorbol-13-acetate (ODC) at dose 17 nmol * inhibition not significant.
The test system of test [28] is Cricetinae gen. sp. The experiment in a line: Activity of compound the was expressed as ratio of active hamster tracheal organ cultures(TOC) to the total cultures at 10e-9 M concentration; 2/6. It is filed as functional, Cricetulus griseus, Trachea. In short, it runs like this: as §1
Test [29] concerns the target T1, Ornithine decarboxylase (Mus musculus). Put plainly: Inhibition of the induction of ornithine decarboxylase in mouse epidermis by the tumor promoter 12-O-tetradecanoylphorbol-13-acetate (ODC) at dose 1.7 nmol * p<0.001* inhibition not significant.
The target is the same in test [30]. The experiment in a line: Inhibition of the induction of ornithine decarboxylase in mouse epidermis by the tumor promoter 12-O-tetradecanoylphorbol-13-acetate (ODC) at dose 17 nmol; Inhibition not significant.
For test [31] the target is unchanged. The experiment in a line: Inhibition of the induction of ornithine decarboxylase in mouse epidermis by the tumor promoter 12-O-tetradecanoylphorbol-13-acetate (ODC) at dose 1.7 nmol; Inhibition not significant.
Test [32] concerns Cricetinae gen. sp. Put plainly: Activity of compound the was expressed as ratio of active hamster tracheal organ cultures(TOC) to the total cultures at 10e-9 M concentration; 1/7. Type of test: functional, Cricetulus griseus, Trachea. In short, it runs like this: as §1
Test [33] relates to Cricetinae gen. sp. Put plainly: Activity of compound the was expressed as ratio of active hamster tracheal organ cultures(TOC) to the total cultures at 10e-8 M concentration; 2/7. It is filed as functional, Cricetulus griseus, Trachea. In short, it runs like this:
as §1

Take `CCOC(=O)c1ccc(/C=C/c2ccc3c(c2)C2CCC3C2)cc1` (stereo not drawn): the inhibition in test [1] came out at 15%; in test [4], 39%. Also, the Activity in [2] was 43%; in [5], 4%; in [6], 1%. Moreover, in test [3], the ED50 came out at 3e-09.
On to `CC1=C(/C=C/c2ccc(/C(C)=C/C(=O)O)cc2)C(C)(C)CCC1`, for which the Activity in test [7] and in test [8] was 1% each time. For the same molecule, the ED50 in test [3] is over 1e-08.
For `C/C(=C\c1ccc(C(=O)O)cc1)c1ccc2c(c1)C(C)(C)CCO2`, the Decrease worked out at 75% in test [9] and 94% in test [25]. For the same molecule, the values for the Mortality range in test [10], in test [15] and in [20] were 15 days, 10 days and 14 days, respectively. For the same molecule, the inhibition was 42% in [11] and 81% in [17]. Further, the Activity in test [12] amounted to 7%; in test [13], 53%; in test [14] it was 100%; in [19] it was 4%; in test [24], 38%. Further, the “Survivors at day 8” value in test [16] was found to be 100%; in test [18] it was 100%; in [21], 70%; in test [22], 100%; in test [23] it was 100%. Further, the “Survivors at day 15” value in test [16] is 90%; in test [18], 50%; in test [21], 0%; in [23], 100%. Besides, the ED50 in [3] was 2e-10.
Consider `CCOC(=O)c1ccc(C2CC2c2ccc3c(c2)C2CCC3C2)cc1` (stereo not drawn), for which the Activity was found to be 1% in test [26], 33% in test [28] and 4% in test [5]. In addition, the inhibition came out at 0% in test [27] and 12% in test [29]. For the same molecule, the ED50 in [3] was 5e-09.
As to `CC1=C(c2ccc(/C=C/C(C)=C/C(=O)O)c(C)c2)C(C)(C)CCC1`, the inhibition turned out to be 23% in test [30] and 9% in test [31]. For the same molecule, the values for the Activity in test [26], in test [32] and in test [33] were 1%, 1% and 2%, respectively. Moreover, in test [3], the ED50 is reported as over 1e-08.
